Measured values as given in ChEMBL document CHEMBL5223110, “Novel allosteric glutaminase 1 inhibitors with macrocyclic structure activity relationship analysis” (Bioorg Med Chem Lett, 2022).

Key:
[1] = biological target: T1, Glutaminase kidney isoform, mitochondrial (Homo sapiens, UniProt O94925); test: Inhibition of GLS1 (unknown origin)
T1 sequence (O94925 whole entry): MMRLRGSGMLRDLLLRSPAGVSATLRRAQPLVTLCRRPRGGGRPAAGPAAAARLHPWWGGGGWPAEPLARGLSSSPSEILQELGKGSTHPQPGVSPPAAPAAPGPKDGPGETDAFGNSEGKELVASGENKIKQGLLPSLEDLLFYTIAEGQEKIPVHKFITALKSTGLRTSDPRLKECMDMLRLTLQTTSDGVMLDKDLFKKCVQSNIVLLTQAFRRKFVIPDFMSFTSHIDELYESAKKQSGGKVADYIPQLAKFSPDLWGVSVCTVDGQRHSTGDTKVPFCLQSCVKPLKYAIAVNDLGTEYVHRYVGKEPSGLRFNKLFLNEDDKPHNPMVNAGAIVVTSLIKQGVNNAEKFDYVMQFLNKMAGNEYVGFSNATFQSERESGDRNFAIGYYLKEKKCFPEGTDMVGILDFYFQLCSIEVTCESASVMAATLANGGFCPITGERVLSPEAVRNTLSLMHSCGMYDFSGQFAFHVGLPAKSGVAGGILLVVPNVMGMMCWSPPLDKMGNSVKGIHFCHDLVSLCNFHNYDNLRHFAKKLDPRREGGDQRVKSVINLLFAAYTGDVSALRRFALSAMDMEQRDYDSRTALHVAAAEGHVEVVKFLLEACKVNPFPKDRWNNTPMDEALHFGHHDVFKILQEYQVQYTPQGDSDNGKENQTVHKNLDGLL

[2] = system: LR; test: (§1) Antiproliferative activity against human LR cells incubated for 72 hrs by Celltiter-Glo assay; type: functional, cell-based
How it was run: (§2)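 Cells treated with 0, 0.01, 0.03, 0.1, 0.3 and 1 μM of compound for 72 h. Viability read by CellTiter-Glo luminescence. IC50 taken from the dose–response curves. LR cells are LDK378-resistant. A549 and H460 carry co-occurring KRAS and KEAP1 mutations, and H358 carries a KRAS mutation only.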

[3] = as §1; type: functional, cell-based; how it was run: as §2
[4] = system: A549; test: Antiproliferative activity against human A549 cells incubated for 72 hrs by Celltiter-Glo assay; type: functional, cell-based; conditions: A549, 72 h; how it was run: as §2
[5] = system: NCI-H460; test: Antiproliferative activity against human NCI-H460 cells incubated for 72 hrs by Celltiter-Glo assay; type: functional, cell-based; conditions: NCI-H460, 72 h; how it was run: as §2
[6] = system: NCI-H358; test: Antiproliferative activity against human NCI-H358 cells incubated for 72 hrs by Celltiter-Glo assay; type: functional, cell-based; conditions: NCI-H358, 72 h; how it was run: as §2

In the case of `O=C1Cc2cccc(c2)OCCOCCOCCOCCOc2cccc(c2)CC(=O)NC2=NN=C(CCCCC3=NN=C(N1)S3)S2`, the IC50 [1] is reported as 4000 nM.
In the case of `O=C1Cc2cccc(c2)OCCCCCOc2cccc(c2)CC(=O)Nc2nnc(s2)CCCCc2ccc(nn2)N1`, the IC50 [1] is reported as 1000 nM.
`O=C1Cc2cccc(c2)OCCOCCOc2cccc(c2)CC(=O)NC2=NN=C(CCCC3=NN=C(N1)S3)S2` showed an IC50 [1] of 4000 nM.
For `O=C1Cc2cccc(c2)OCCOCCOc2cccc(c2)CC(=O)Nc2nnc(s2)CCCCc2ccc(nn2)N1`, the IC50 [1] was 400 nM and the Activity [2] was “Dose-Dependent Effect”.
In the case of `O=C(Cc1cccc(OC(F)(F)F)c1)Nc1ccc(CCCCc2nnc(NC(=O)Cc3ccccn3)s2)nn1`, the IC50 [3] is reported as less than 100 nM, the Activity [2] is reported as “Dose-Dependent Effect” and the IC50 [4] is reported as 26 nM. It also gave an IC50 [5] of 36 nM and an IC50 [6] greater than 1000 nM.
For `O=C1Cc2cccc(c2)OCCOc2cccc(c2)CC(=O)NC2=NN=C(CCCCC3=NN=C(N1)S3)S2`, the IC50 [1] was 980 nM.
With `O=C1Cc2cccc(c2)OCCCOCCCOc2cccc(c2)CC(=O)Nc2nnc(s2)CCCCc2ccc(nn2)N1` the IC50 [1] was 800 nM.
With `O=C1Cc2cccc(c2)OCCOc2cccc(c2)CC(=O)Nc2ccc(nn2)CCCCc2ccc(nn2)N1` the IC50 [1] was 180 nM and the Activity [2] was “Dose-Dependent Effect”.
In the case of `O=C1Cc2ccc(cc2)OCCOCCOCCOc2cccc(c2)CC(=O)Nc2nnc(s2)CCCCc2nnc(s2)N1`, the IC50 [1] is reported as 3000 nM.
With `O=C1Cc2cccc(c2)OCCOCCOc2cccc(c2)CC(=O)Nc2ccc(nn2)CCCCc2ccc(nn2)N1` the IC50 [1] was 430 nM and the Activity [2] was “Dose-Dependent Effect”.
With `O=C1Cc2cccc(c2)OCCOCCOc2cccc(c2)CC(=O)NC2=NN=C(CCCCC3=NN=C(N1)S3)S2` the IC50 [1] was 2000 nM.
In the case of `O=C1Cc2cccc(c2)OCCCOCCCOc2cccc(c2)CC(=O)Nc2ccc(nn2)CCCCc2ccc(nn2)N1`, the IC50 [1] is reported as 310 nM, the IC50 [3] is reported as less than 100 nM and the Activity [2] is reported as “Dose-Dependent Effect”. The IC50 [4] was 95 nM, the IC50 [5] was 88 nM and the IC50 [6] was greater than 1000 nM.
For `O=C1Cc2cccc(c2)OCCCCCCCOc2cccc(c2)CC(=O)Nc2nnc(s2)CCCCc2ccc(nn2)N1`, the IC50 [1] was 3000 nM.
Molecule `O=C1Cc2cccc(c2)OCCOCCOc2cccc(c2)CC(=O)NC2=NN=C(CCCCCC3=NN=C(N1)S3)S2` has an IC50 [1] of 10000 nM.
